Test results: publication PMC11757046 (Journal of medicinal chemistry, 2025)

Columns and labels:
Assay type in all cases: cell-based, human
SH-SY5Y cells [1] = assay: Intracellular reactive oxygen species assay; conditions: for intracellular ROS level relative to untreated control: MPP+-inhibited cells, DCFDA fluorometric assay
SH-SY5Y cells [2] = assay: Detoxification of external aldehyde Ia; conditions: then 20 μM Ia 24 h, relative to Ia only; for fold increase in cell viability against Ia: 1 mM detox agent 3 h
Procedure, shortened: (§1)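 SH-SY5Y cells grown in DMEM/F12 with 10% FBS and seeded in 96-well plates for ~48 h at 37 °C, 5% CO2. They were pretreated with the test compound in fresh medium, washed twice, then exposed to the aldehyde in medium at 37 °C. Viability was read by SRB at 510 and 565 nm, background-subtracted. Fold change is % viable over aldehyde-only wells. Mean ± SD, n = 6, one-way ANOVA.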

SH-SY5Y cells [3] = assay: Detoxification of external aldehyde IIa; conditions: IIa 150 μM; relative to IIa only
Procedure, shortened: as §1

SH-SY5Y cells [4] = assay: Protection of MPP+-inhibited cells; conditions: then 1 mM MPP+ 24 h, relative to MPP+ only
SH-SY5Y cells [5] = assay: NAD+/NADH ratio assay; conditions: MPP+-inhibited cells; negative control 68%
SH-SY5Y cells [6] = assay: JC-10 mitochondrial membrane potential assay; conditions: MPP+-inhibited cells
SH-SY5Y cells [7] = assay: Aldehyde quantification assay in MPP+-treated cells
[8] = Protection of MPP+-inhibited cells; conditions: human

Row | SMILES | fold increase in cell viability against Ia (SH-SY5Y cells [2]) | fold improvement in cell viability against IIa (SH-SY5Y cells [3]) | fold increase in cell viability against MPP+ (SH-SY5Y cells [4]; 1 mM detox agent 3 h) [fold] | intracellular ROS level relative to untreated control (SH-SY5Y cells [1]) [×] | intracellular NAD+ content (NAD+ %) (SH-SY5Y cells [5]) | fold increase in cell viability against MPP+ (SH-SY5Y cells [4]; 50 μM detox agent 3 h) [fold] | MMP, red/green fluorescence ratio (JC-10) (SH-SY5Y cells [6]) | also measured
1 | CCCCCC(O)C=CC=O (centres unmarked) [Ia, 4-hydroxynon-2-enal] |  |  |  |  |  |  |  | ROS levels after treatment with the aldehyde (SH-SY5Y cells [1]; SH-SY5Y cells treated with Ia): significantly increased ROS levels
2 | O=C1O[C@H]([C@@H](O)CO)C(O)=C1O [Asc, sodium ascorbate] | negligible change | none of the conventional detox agents | 1.1 |  |  |  |  | 
3 | CC(C)(O)c1nc2ccc(Cl)cc2cc1N [Rep, reproxalap] |  | none of the conventional detox agents |  | 5.1 | 41% | 1.3 | 0.4 | change in cell viability against Ia (SH-SY5Y cells [2]; 50 μM detox agent 3 h): negligible change
4 | NCCC(=O)N[C@@H](Cc1cnc[nH]1)C(=O)O [Car, carnosine] | 1.3 fold | none of the conventional detox agents | 1.2 | 7.5 | negligible effect |  |  | 
5 | N[C@@H](Cc1ccc(O)c(O)c1)C(=O)O [L-Dopa, levodopa] |  | none of the conventional detox agents |  |  |  | 1.2 |  | 
6 | C[n+]1ccc(-c2ccccc2)cc1.[I-] [MPP^+, 1-methyl-4-phenylpyridinium iodide] |  |  |  | 9.1 | 27% |  | 0.2 | aldehyde concentration relative to untreated cells (SH-SY5Y cells [7]): about 44 ×; aldehyde concentration in cells (SH-SY5Y cells [7]; Ir2mito used with HCOONa): 89 nmol/10^6 cells; viability at 24 h, 1 mM [8]: 54%
